Experimental data: ChEMBL document CHEMBL3868642, “Discovery of novel curcumin derivatives targeting xanthine oxidase and urate transporter 1 as anti-hyperuricemic agents” (Bioorg Med Chem, 2017)
The source made the active and inactive calls. The rule behind the calls is not given here.

Assays:
[1] = tested on: Mus musculus; assay: In vivo inhibition of potassium oxonate-induced hepatic XOD activity in Kun Ming mouse model of hyperuricemia at 10 mg/ kg, po qd administered 1 hr post potassium oxonate-challenge for 7 consecutive days via oral gavage relative to control; type: functional
[2] = tested on: Mus musculus; assay: Antihyperuricemic activity in potassium oxonate-induced Kun Ming mouse model of hyperuricemia assessed as oxonate-induced hepatic XOD activity at 10 mg/ kg, po qd administered 1 hr post potassium oxonate-challenge for 7 consecutive days via oral gavage relative to oxonate-treated control; type: functional
[3] = tested on: Mus musculus; assay: Antihyperuricemic activity in potassium oxonate-induced Kun Ming mouse model of hyperuricemia assessed as reduction in uric acid level in serum at 10 mg/kg, po qd administered via oral gavage 1 hr post potassium oxonate-challenge for 7 consecutive days by phosphotungstic acid method; type: functional, organism-based
How it was run: (§1)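 Male Kun-Ming mice, 18–22 g, acclimatised one week, food withdrawn 1 h before dosing. Once-daily oral gavage of oxonate 250 mg/kg or 0.5% CMC-Na at 8:00, then test agent in 0.5% CMC-Na at 9:00, for seven days. 24 h urine collected from day six in metabolic cages. Serum taken 1 h after final dose, liver tissue removed. Uric acid measured by phosphotungstic acid method. n = 8.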

[4] = tested on: Mus musculus; assay: Antihyperuricemic activity in potassium oxonate-induced Kun Ming mouse model of hyperuricemia assessed as reduction in hepatic uric acid level at 10 mg/kg, po qd administered via oral gavage 1 hr post potassium oxonate-challenge for 7 consecutive days by phosphotungstic acid method; type: functional, organism-based; how it was run: as §1
[5] = tested on: Mus musculus; assay: Uricosuric activity in potassium oxonate-induced Kun Ming mouse model of hyperuricemia assessed as increase in uric acid excretion in urine at 10 mg/kg qd administered 1 hr post potassium oxonate-challenge for 7 days via oral gavage measured up to 24 hrs post last dose by phosphotungstic acid method relative to vehicle-treated control; type: functional
[6] = tested on: Mus musculus; assay: Antihyperuricemic activity in potassium oxonate-induced Kun Ming mouse model of hyperuricemia assessed as uricosuric activity by measuring increase in urinary uric acid excretion at 10 mg/kg, po qd administered via oral gavage 1 hr post potassium oxonate-challenge for 7 consecutive days measured up to 24 hrs post last dose by phosphotungstic acid method; type: functional, organism-based; how it was run: as §1
[7] = tested on: Mus musculus; assay: Antihyperuricemic activity in fasted Kun Ming mouse assessed as inhibition of potassium oxonate-induced uric acid level in serum at 10 mg/kg qd administered 1 hr post potassium oxonate-challenge for 7 days via oral gavage measured 1 hr post last dose by phosphotungstic acid method relative to vehicle-treated control; type: functional
[8] = Decrease in potassium oxonate-induced renal URAT1 expression in Kun Ming mouse model of hyperuricemia at 10 mg/ kg, po qd administered 1 hr post potassium oxonate-challenge for 7 consecutive days via oral gavage by Western blot method relative to oxonate-treated control; type: functional, organism-based
[9] = target: T1, Solute carrier family 22 member 12 (Homo sapiens, UniProt Q96S37); assay: Inhibition of URAT1 (unknown origin) expressed in HEK293 cells assessed as inhibition of [14C]-uric acid uptake at 100 uM preincubated for 30 mins followed by [14C]-uric acid addition by liquid scintillation counting analysis relative to control; type: cell-based
T1 sequence (Q96S37 whole entry): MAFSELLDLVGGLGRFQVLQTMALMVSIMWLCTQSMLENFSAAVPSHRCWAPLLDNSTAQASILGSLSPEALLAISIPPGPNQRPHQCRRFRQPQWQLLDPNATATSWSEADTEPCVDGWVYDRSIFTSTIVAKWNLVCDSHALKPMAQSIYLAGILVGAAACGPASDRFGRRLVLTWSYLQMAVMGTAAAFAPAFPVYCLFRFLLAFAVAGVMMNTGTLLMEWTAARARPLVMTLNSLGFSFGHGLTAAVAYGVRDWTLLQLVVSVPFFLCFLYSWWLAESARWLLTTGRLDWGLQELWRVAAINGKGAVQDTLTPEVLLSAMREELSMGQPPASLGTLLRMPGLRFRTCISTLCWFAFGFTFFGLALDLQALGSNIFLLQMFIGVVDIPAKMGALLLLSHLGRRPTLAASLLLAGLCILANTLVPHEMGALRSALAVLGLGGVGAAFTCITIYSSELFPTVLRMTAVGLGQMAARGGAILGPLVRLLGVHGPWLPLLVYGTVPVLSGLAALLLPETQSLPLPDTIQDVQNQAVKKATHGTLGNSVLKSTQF

[10] = target: Xanthine dehydrogenase/oxidase (Homo sapiens, UniProt P47989); assay: Inhibition of xanthine oxidase (unknown origin) assessed as reduction in uric acid formation preincubated for 5 mins followed by addition of xanthine substrate measured every minute up to 8 mins
Xanthine dehydrogenase/oxidase, sequence (P47989 whole entry): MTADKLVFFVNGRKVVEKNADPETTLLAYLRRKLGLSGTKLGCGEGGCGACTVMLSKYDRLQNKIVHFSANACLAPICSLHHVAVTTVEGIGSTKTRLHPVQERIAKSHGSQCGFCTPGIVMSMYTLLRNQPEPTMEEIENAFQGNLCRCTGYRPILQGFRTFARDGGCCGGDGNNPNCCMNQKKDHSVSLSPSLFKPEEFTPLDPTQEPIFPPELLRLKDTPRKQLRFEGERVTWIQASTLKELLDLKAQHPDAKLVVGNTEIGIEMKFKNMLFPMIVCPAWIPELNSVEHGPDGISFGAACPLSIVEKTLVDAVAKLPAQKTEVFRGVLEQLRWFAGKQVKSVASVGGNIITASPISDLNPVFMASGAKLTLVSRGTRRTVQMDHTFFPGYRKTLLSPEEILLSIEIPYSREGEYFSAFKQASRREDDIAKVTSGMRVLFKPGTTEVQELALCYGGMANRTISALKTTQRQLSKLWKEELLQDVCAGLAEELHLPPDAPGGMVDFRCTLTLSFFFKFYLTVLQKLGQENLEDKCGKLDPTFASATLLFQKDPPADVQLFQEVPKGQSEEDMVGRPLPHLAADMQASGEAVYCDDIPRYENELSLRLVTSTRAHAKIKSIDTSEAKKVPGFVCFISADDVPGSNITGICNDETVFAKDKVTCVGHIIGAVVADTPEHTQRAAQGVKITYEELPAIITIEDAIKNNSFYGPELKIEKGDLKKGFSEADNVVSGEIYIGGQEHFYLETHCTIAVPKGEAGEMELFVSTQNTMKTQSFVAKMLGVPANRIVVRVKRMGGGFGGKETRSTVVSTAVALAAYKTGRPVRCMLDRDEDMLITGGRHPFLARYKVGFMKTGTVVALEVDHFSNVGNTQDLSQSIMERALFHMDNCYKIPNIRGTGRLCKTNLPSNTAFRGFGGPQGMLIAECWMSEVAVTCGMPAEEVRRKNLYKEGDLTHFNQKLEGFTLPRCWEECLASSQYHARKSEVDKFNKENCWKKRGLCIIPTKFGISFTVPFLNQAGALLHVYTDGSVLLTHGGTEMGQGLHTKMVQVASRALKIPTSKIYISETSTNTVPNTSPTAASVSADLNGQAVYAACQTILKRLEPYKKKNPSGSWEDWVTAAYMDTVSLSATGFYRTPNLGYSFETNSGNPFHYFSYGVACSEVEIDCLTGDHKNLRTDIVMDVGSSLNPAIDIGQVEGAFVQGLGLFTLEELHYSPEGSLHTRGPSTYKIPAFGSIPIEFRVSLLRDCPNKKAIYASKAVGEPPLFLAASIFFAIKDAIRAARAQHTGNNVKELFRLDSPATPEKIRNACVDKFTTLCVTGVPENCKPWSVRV

| IC50 [10] | Structure (SMILES) | inhibition [1] | Activity [2] | Activity [3] | Activity [4] | Activity [5] | Activity [6] | inhibition in vivo at 10 mg/kg [7] | Activity [8] | inhibition at 100 µM [9] |
| --- | --- | --- | --- | --- | --- | --- | --- | --- | --- | --- |
|  | Oc1ncnc2[nH]ncc12 [ALLOPURINOL] | Active | 43.4% | Active | Active | 88.6% | Active | 118 to 148% |  |  |
|  | COc1cc(/C=C2\CCC/C(=C\c3cc(C(C)(C)C)c(O)c(C(C)(C)C)c3)C2=O)cc(OC)c1 |  |  |  |  | 19.35% |  | 7.74% |  |  |
|  | COc1cc(/C=C2\CCC/C(=C\c3ccc(N(C)C)cc3)C2=O)cc(OC)c1 |  |  |  |  | 10.74% |  | 20.1% |  |  |
|  | CCc1oc2ccccc2c1C(=O)c1cc(Br)c(O)c(Br)c1 [BENZBROMARONE] |  | 11.3% | Active | Active | 37.58% | Active | 99.7% | Active | 42.5% |
| 18.9 nM | COc1cc(/C=C2\CCC/C(=C\c3cccc(Br)c3)C2=O)cc(OC)c1 |  |  |  |  | 44.71% |  | 47.3% |  | 20.7% |
